Assay results published in ChEMBL document CHEMBL1135536, “Structure-activity relationships in 4-aminoquinoline antiplasmodials. The role of the group at the 7-position” (J Med Chem, 2002).

Tests used:
[1] = Normalised IC50 was measured; type: functional
Method in brief: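 Normalized IC50 is the D10 P. falciparum IC50 multiplied by α. α is the compound's calculated vacuolar accumulation ratio divided by chloroquine's, both from measured pKa values, assuming vacuolar pH 5.5 and external pH 7.4.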

[2] = Acid dissociation constant of the quinolinium cation; type: ADME; conditions: read-out: pKa1
Method in brief: (§1)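 Glass-electrode potentiometric titration under nitrogen at 25 °C in 0.15 M NaCl background electrolyte. Data were fitted to give two pKa values per aminoquinoline. Reported values are the average of three independent measurements, with error given as 1 SD.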

[3] = Acid dissociation constant of the tertiary ammonium group; type: ADME; conditions: read-out: pKa2; method in brief: as §1
[4] = Association constant of hematin-aminoquinoline complex formation reported by spectrophotometric titration in aqueous dimethyl sulfoxide(DMSO) at pH 7.5; type: ADME; conditions: buffer
Method in brief: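 Spectrophotometric titration of monomeric hematin with aminoquinoline, fitted to 1:1 complex formation. Run at 25 °C, pH 7.5, in 40% aqueous DMSO with 20 mM HEPES. Reported as log K, the average of three independent measurements ± 1 SEM.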

Plasmodium falciparum = experiment: In vitro antiplasmodial activity against chloroquine-sensitive Plasmodium falciparum D10; type: functional, organism-based

Row | pKa [2] | pKa [3] | Log K [4] | IC50 (Plasmodium falciparum) | Compound | IC50 [1]
1 | 7.5 | 7.65 | 4.67 | 99 nM | CCN(CC)CCNc1ccnc2cc(C(F)(F)F)ccc12 | 48 nM
2 | 7.48 | 7.79 | 5.02 | 35 nM | CCN(CC)CCNc1ccnc2cc(I)ccc12 | 17 nM
3 | 6.28 | 8.8 | 4.65 | 325 nM | CCN(CC)CCNc1ccnc2cc([N+](=O)[O-])ccc12 | 28 nM
4 | 8.12 | 9.51 | 4.86 | 82 nM | CCN(CC)CCNc1ccnc2cc(C)ccc12 | 74 nM
5 | 8.36 | 10 | 4.35 | > 5000 nM | CCN(CC)CCNc1ccnc2cc(N)ccc12 | > 4830 nM
6 | 7.56 | 8.83 | 5.81 | 37 nM | CCN(CC)CCNc1ccnc2cc(Cl)ccc12 | 23 nM
7 | 7.62 | 9.24 | 4.6 | 138 nM | CCN(CC)CCNc1ccnc2cc(F)ccc12 | 92 nM
8 | 7.93 | 7.97 | 4.99 | 36 nM | CCN(CC)CCNc1ccnc2cc(Br)ccc12 | 28 nM
9 | 6.82 | 8.95 | 4.48 | 3070 nM | CCN(CC)CCNc1ccnc2cc(O)ccc12 | 700 nM
10 | 7.96 | 9.42 | 4.75 | 1060 nM | CCN(CC)CCNc1ccnc2ccccc12 | 892 nM
11 | 8.09 | 9.5 | 4.83 | 448 nM | CCN(CC)CCNc1ccnc2cc(OC)ccc12 | 399 nM
